# Data published in ChEMBL document CHEMBL3826876, “Toward the Development of Specific G-Quadruplex Binders: Synthesis, Biophysical, and Biological Studies of New Hydrazone Derivatives” (J Med Chem, 2016).
# Active and inactive are the calls of the source. The rule behind the calls is not given here.
# Experiments:
# [1] = Effect on synthetic self-complementary DNA 12-mer duplex topology at 4 mol equiv in presence of K+ ions by circular dichroism spectroscopic analysis
# In short: (§1)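 CD spectra at 20 °C, 230-360 nm, 3 scans averaged, baseline subtracted; 10 µM G4 or 15 µM duplex in potassium- or lithium-phosphate pH 7.0 buffers with 100 mM KCl (c-kit2, c-myc: 5 mM potassium phosphate, 20 mM KCl); ligand 4 molar equiv added to folded DNA from 6 mM DMSO stock.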
# [2] = Effect on synthetic c-KIT1 G-quadruplex DNA topology at 4 mol equiv by circular dichroism spectroscopic analysis; in short: as §1
# [3] = Binding affinity to synthetic c-KIT1 G-quadruplex DNA assessed as change in melting temperature at 4 mol equiv in presence of 100 mM KCl buffer by circular dichroism spectroscopic analysis
# In short: (§2)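 CD melting, 20-100 °C at 1 °C/min, signal at 264 (parallel), 290 (antiparallel) or 280 nm (duplex). G4 DNA 10 µM or duplex 15 µM, folded by heating at 90 °C 5 min and slow cooling, in 10 mM potassium phosphate (c-kit1, Tel23, Tel26) or lithium phosphate (Tel23-p, ds12) pH 7.0 with 100 mM KCl. Ligand 4 equiv; Tm by curve fit, ΔTm vs DNA alone; duplicate average.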
# [4] = Binding affinity to human 5'-FAM/3'-TAMRA labeled telomere 21 parallel G-quadruplex DNA (unknown origin) assessed as change in melting temperature at 4:1 ligand:DNA ratio in presence of 100 mM KCl buffer by FRET assay
# In short: (§3)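 FRET melting of FAM/TAMRA-labelled G4 oligos (400 nM, annealed 85 °C 10 min) with ligand at 4 equiv, same buffers as CD (20 mM KCl for c-kit2 and c-myc; 100 mM KCl for telomeric parallel form, annealed at high concentration). Excitation 450-495 nm, emission 515-545 nm, read every 0.5 °C over 30-100 °C; ΔTm by curve fit; duplicate runs averaged.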
# [5] = Effect on synthetic telomere 23 G-quadruplex DNA topology at 4 mol equiv by circular dichroism spectroscopic analysis; in short: as §1
# [6] = tested on: U2OS; assay: Cytotoxicity against human U2OS cells assessed as cell death after 24 hrs by FACS analysis; assay type: cell-based
# [7] = Binding affinity to synthetic telomere 23 parallel G-quadruplex DNA assessed as change in melting temperature at 4 mol equiv in presence of 100 mM KCl buffer by circular dichroism spectroscopic analysis; in short: as §2
# [8] = Binding affinity to 5'-FAM/3'-TAMRA labeled c-MYC G-quadruplex DNA (unknown origin) assessed as change in melting temperature at 4:1 ligand:DNA ratio in presence of 20 mM KCl buffer by FRET assay; in short: as §3
# [9] = Binding affinity to synthetic c-KIT2 G-quadruplex DNA assessed as change in melting temperature at 4 mol equiv in presence of 20 mM KCl buffer by circular dichroism spectroscopic analysis
# In short: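 CD melting as for other targets (20-100 °C, 1 °C/min, 10 µM folded G4, ligand 4 equiv), but in 5 mM potassium phosphate with 20 mM KCl; c-kit2 read at 264 nm as parallel G4. ΔTm from fitted Tm, duplicate average.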
# [10] = tested on: U2OS; assay: Cytotoxicity against human U2OS cells assessed as cell killing after 1 hr by MTT assay; assay type: functional, cell-based
# In short: (§4)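 U2OS and HCT116 in DMEM with 10% FBS, 1% L-glutamine, seeded at 40000 cells/ml; 24 h later exposed for 1 h or 24 h, then drug-free medium 1-2 days. MTT 1 h at 37 °C, DMSO solubilisation, absorbance 595 nm. IC50 by linear regression; two independent experiments in triplicate, mean ± SE.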
# [11] = Ratio of IC50 for human U2OS cells to stabilization of nuclear G-quadruplex DNA in human U2OS cells
# [12] = tested on: U2OS; assay: Cytotoxicity against human U2OS cells assessed as cell killing after 24 hrs by MTT assay; assay type: functional, cell-based; in short: as §4
# [13] = Effect on synthetic telomere 23 parallel G-quadruplex DNA topology at 4 mol equiv by circular dichroism spectroscopic analysis; in short: as §1
structure (smiles),measurement,setting,value
Br.O=Cc1c(-c2ccccc2)nc2n1ccc1nc(-c3ccccc3)c(/C=N/NC3=NCCN3)n12,Activity,[1],inactive
same,Activity,[2],inactive
same,ΔTm,[3],2.7 °C
same,ΔTm,[4],7 °C
same,Activity,[5],inactive
same,Activity,[6],Non-toxic
same,ΔTm,[7],9.1 °C
same,ΔTm,[8],> 20 °C
same,ΔTm,[9],9.5 °C
same,IC50,[10],5.73 µM
same,Ratio,[11],4
same,IC50,[12],0.845 µM
same,Activity,[13],inactive
